The EternaBench riboswitch data

Test system: MS2 coat protein
Assay: apparent Kd, MS2 coat protein; higher = weaker binding; RNA-MaP array; FMN 200 µM where present
Method in brief: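 Designs on Illumina sequencing-chip clusters, transcribed by stalled E. coli RNA polymerase, were exposed to SNAP-549-labelled MS2 coat protein in doubling steps from 0.7 or 1.5 nM up to 3 µM, without and then with constant ligand. The buffer held 100 mM Tris-HCl pH 7.5, 80 mM KCl, 4 mM MgCl2, BSA, DTT, yeast tRNA and Tween-20. Apparent Kd values are medians of filtered per-cluster binding-curve fits to green signal normalised to red-channel RNA signal and control-cluster median Fmax.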

[1] = designed as: OFF switch for flavin mononucleotide, no ligand
[2] = ligand present: flavin mononucleotide, designed as: OFF switch for flavin mononucleotide
[3] = designed as: ON switch for flavin mononucleotide, no ligand
[4] = ligand present: flavin mononucleotide, designed as: ON switch for flavin mononucleotide

Sequence: GGAUGACAAAGUCAUCCAAUUCGAACAUGAGGAUCACCCAUGUAGGAUAUCGUACUCAAAGAGUACGAGAAGGACAUGUGCUUU
- apparent Kd [1]: 40.3 nM
- apparent Kd [2]: 154 nM

Sequence: GGAUGACAAAGUCAUCCAAUUCGAACAUGAGGAUCACCCAUGUAGGAUAUGCUACACAAAGUGUAGCAGAAGGACAUGUGCCUU
- apparent Kd [1]: 30.7 nM
- apparent Kd [2]: 183 nM

Sequence: GGAUGACAAAGUCAUCCAAUUCGAACAUGAGGAUCACCCAUGUAGGAUAUGCUACACAAAGUGUAGCAGAAGGACAUGUGCUUU
- apparent Kd [1]: 36.5 nM
- apparent Kd [2]: 169 nM

Sequence: GGAUGACAAAGUCAUCCUAAACGAACAUGAGGAUCACCCAUGUAGGAUAUGCUACUCAAAGAGUAGCAGAAGGACAUGUGCCUU
- apparent Kd [1]: 37.3 nM
- apparent Kd [2]: 260 nM

Sequence: GGAUGACAAAGUCAUCCUAUUCGAACAUGAGGAUCACCCAUGUAGGAUAUGCUAGUCAAAGACUAGCAGAAGGACAUGUGCCUU
- apparent Kd [1]: 36.4 nM
- apparent Kd [2]: 164 nM

Sequence: GGAUGAGAAACUCAUCCAAUACGAACAUGAGGAUCACCCAUGUAGGAUAUGCUACUCAAAGAGUAGCAGAAGGACAUGUGCCUU
- apparent Kd [1]: 30 nM
- apparent Kd [2]: 254 nM

Sequence: GGAUGAUAGACAGGAUAUUGAUUGUAAUUAUGUCAAGAAGGGUCUUUGAUUUAAACGACCAGUUACAUGAGGAUCACCCAUGUU
- apparent Kd [3]: 30.7 nM
- apparent Kd [4]: 21 nM

Sequence: GGAUGAUUAAUAGGAUAUUAUUUGUAAAUUGGUUAAGAAGGAUUAAUGAUUUAAACGACCUGUUACAUGAGGAUCACCCAUGUU
- apparent Kd [3]: 45.1 nM
- apparent Kd [4]: 35.2 nM

Sequence: GGAUGUAAGGAGAAGGGCUACUGGUUGAAACCUGCGGCCUCUGGAACAUGAGGAUCACCCAUGUAGCAGGAUAUCCUUGCGUGA
- apparent Kd [1]: 129 nM
- apparent Kd [2]: 46.3 nM

Sequence: GGAUGUCAAAGACAUCCAAAUCGAACAUGAGGAUCACCCAUGUAGGAUAUGCUACUCAAAGAGUAGCAGAAGGACAUGUGCUUU
- apparent Kd [1]: 41.5 nM
- apparent Kd [2]: 223 nM

Sequence: GGAUUACAUGAGGAUCACCCAUGUGAGGAUAUCGAUGUCCAGUAGGGCGUGCGGGACUCGAGAAGGCACUUGGA
- apparent Kd [1]: 47.5 nM
- apparent Kd [2]: 177 nM

Sequence: GGAUUACAUGAGGAUCACCCAUGUGAGGAUAUCGAUGUCCUCAAUCCCGUGCGGGACUCGAGAAGGCACUUGGA
- apparent Kd [1]: 63 nM
- apparent Kd [2]: 48.8 nM

Sequence: GGAUUUUACUAGUUUUCUAUACAUGAGGAUCACCCAUGUUUUUAGGAUAUCAGCGUGAAACACGCUGAGAAGGAAGAACAAUCC
- apparent Kd [1]: 15.4 nM
- apparent Kd [2]: 18.5 nM

Sequence: GGCACUAUCACAGGAUAUGCUUUCCUUUGGGAAGCAGAAGGGUGUAACAUGAGGAUCACCCAUGUGGUGCCAGGGCGUGAGCCC
- apparent Kd [3]: 114 nM
- apparent Kd [4]: 10.9 nM

Sequence: GGCAGACAUGAGGAUCACCCAUGUCAGGAUAUGUGGCGAUCGUCGAUAGACGAUAGCCACAGAAGGGACAUGCC
- apparent Kd [1]: 23.9 nM
- apparent Kd [2]: 39.5 nM

Sequence: GGCAGCGGACAAGGAUAUAAGACGCAGACCAAAUUAGAAGGUGUCAUCUGGCAAUGCGAAAGCAGACAUGAGGAUCACCCAUGU
- apparent Kd [3]: 68.8 nM
- apparent Kd [4]: 61.7 nM

Sequence: GGCAUGUAAGGAUAUGUCCCUGAGUGCUUUGCGCUCAGGAAACAGAAGGUACAUGAGGAUCACCCAUGUGAUAA
- apparent Kd [1]: 725 nM
- apparent Kd [2]: 75.9 nM

Sequence: GGCCCGUAAGGAUAUAAUGCUCAGGUGAAAACCGAGCUCCGUUAGAAGGUACAUGAGGAUCACCCAUGUGAUCG
- apparent Kd [1]: 107 nM
- apparent Kd [2]: 124 nM

Sequence: GGCCUGUGAGGAUAUUAGUAGUAGUCAGAAUAGACUAUUACUGAGAAGGUACAUGAGGAUCACCCAUGUUGGCC
- apparent Kd [1]: 19.4 nM
- apparent Kd [2]: 15.9 nM

Sequence: GGCGGUCCUUAAUGCACCUGCACAUGAGGAUCACCCAUGUACAGAAGGGCCAGCACCGAAGUAUGGCAGGAUAUGUCGCACGAG
- apparent Kd [1]: 7.56 nM
- apparent Kd [2]: 10.1 nM

Sequence: GGCUACGUUUCGUAGCAGCUAGGUGAGGAUAUUCAAUUUUUCACAUGAGGAUCACCCAUGUAUGUGAAGAAGGCGCCUAGAAAG
- apparent Kd [3]: 12.6 nM
- apparent Kd [4]: 4.85 nM

Sequence: GGCUGCGUUGUGAAGGAUAUCCGCGUCUGGACAUGAGGAUCACCCAUGUAUGCUUGGAUCGUGCCGGAGAAGGUCACGAAUGAUU
- apparent Kd [3]: 34.5 nM
- apparent Kd [4]: 15.9 nM

Sequence: GGCUUAAACACAGGAUAUAGUCUUAGGGCGAGACUAGAAGGGUGAAGUUCUCAUACAUGAGGAUCACCCAUGUCACGGAGGCUA
- apparent Kd [3]: 45.1 nM
- apparent Kd [4]: 169 nM
